Experimental data published in article PMC2868107 (Biochemistry, 2010).
Read-outs that look alike come from different tables or passages of the source. Where a SMILES comes first, the peptide text is derived from it. Where no end group is shown, it is not given here.

Legend:
neuropilin-2 = target: T1, neuropilin-2 (Homo sapiens, UniProt O60462); assay: Sedimentation velocity analytical ultracentrifugation with neuropilin-2; type: binding
T1 sequence (O60462 276-595 limits assumed): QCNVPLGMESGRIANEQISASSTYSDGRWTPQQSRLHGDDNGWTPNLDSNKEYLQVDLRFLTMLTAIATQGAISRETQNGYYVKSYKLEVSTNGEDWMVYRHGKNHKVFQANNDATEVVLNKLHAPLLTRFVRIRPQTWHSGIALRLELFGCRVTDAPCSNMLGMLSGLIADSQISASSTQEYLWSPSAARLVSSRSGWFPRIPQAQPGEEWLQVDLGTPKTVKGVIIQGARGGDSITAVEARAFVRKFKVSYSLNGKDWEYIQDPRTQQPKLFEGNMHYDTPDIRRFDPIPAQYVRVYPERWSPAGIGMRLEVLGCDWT
Method in brief: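 Sedimentation velocity was run at 4°C and 40,000 rpm in 10 mM Tris pH 7.5, 150 mM NaCl, 1 mM sodium azide. Human neuropilin-2 b1b2 was held at 8 μM. The oxidised dimeric C-terminal Sema3F peptide was added at 2.5X molar excess. Absorbance was read at 280 nm. Sedimentation coefficient distributions (0.1–6 s) were fit to numerical Lamm equation solutions, using calculated buffer density, viscosity and partial specific volumes.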

[1] = target: Neuropilin-1 (Homo sapiens) (UniProt O14786); assay: SPR; conditions: cited from earlier work
neuropilin-1 [2] = conditions: cited from earlier work
axon = conditions: cited from earlier work
neuropilin-1 [3] = target: T2, neuropilin-1 (Homo sapiens, UniProt O14786); type: binding
T2 sequence (O14786 273-586 limits assumed): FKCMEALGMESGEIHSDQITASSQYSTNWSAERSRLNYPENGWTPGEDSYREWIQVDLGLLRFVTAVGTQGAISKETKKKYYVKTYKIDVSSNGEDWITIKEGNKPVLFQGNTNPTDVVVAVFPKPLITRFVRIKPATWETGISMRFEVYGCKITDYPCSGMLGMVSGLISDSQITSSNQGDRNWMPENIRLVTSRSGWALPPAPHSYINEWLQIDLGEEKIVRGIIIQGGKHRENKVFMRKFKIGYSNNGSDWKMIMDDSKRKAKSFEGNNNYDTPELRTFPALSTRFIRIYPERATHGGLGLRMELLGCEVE

furin = assay: Furin processing of Sema3F C-terminus; type: cell-based; conditions: C-terminal Hgh fusion, western blot
Method in brief: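 The C-terminal neuropilin-binding region of human Sema3F (residues 605-785) was fused to human growth hormone. Cells were kept in α-MEM with 5% FBS, moved at 80% confluence to serum-free Hybridoma-SFM, and PEI-transfected with 1 μg DNA/mL at a 3:1 PEI:DNA ratio. Hosts were CHO, furin-deficient FD11, furin-overexpressing CHO, and COS-7 with or without furin inhibitors. Media were western-blotted with anti-Hgh polyclonal (1:10,000) and HRP anti-rabbit (1:20,000) antibodies, then chemiluminescence.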

[4] = target: T3, core ligand binding region (b1b2) of human neuropilin-2 (human, UniProt O60462 277-592); assay: AUC
T3 sequence (looked up): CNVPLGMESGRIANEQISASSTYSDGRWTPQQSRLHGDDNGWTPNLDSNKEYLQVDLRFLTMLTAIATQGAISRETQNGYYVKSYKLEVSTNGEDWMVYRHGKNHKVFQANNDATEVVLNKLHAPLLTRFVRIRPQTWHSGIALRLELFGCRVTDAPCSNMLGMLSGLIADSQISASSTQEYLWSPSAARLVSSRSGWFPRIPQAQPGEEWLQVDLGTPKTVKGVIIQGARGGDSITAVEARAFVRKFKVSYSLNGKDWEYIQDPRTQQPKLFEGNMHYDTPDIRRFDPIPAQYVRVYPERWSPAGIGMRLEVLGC

[5] = target: core ligand binding region (b1b2) of human neuropilin-1 (human) (UniProt O14786); assay: plate-based inhibition assay
[6] = target: core ligand binding region (b1b2) of human neuropilin-1 (human) (UniProt O14786); assay: plate-based inhibition assay; remark: listed apart in the source

Chain of core ligand binding region (b1b2) of human neuropilin-1 (human) (O14786 22-923): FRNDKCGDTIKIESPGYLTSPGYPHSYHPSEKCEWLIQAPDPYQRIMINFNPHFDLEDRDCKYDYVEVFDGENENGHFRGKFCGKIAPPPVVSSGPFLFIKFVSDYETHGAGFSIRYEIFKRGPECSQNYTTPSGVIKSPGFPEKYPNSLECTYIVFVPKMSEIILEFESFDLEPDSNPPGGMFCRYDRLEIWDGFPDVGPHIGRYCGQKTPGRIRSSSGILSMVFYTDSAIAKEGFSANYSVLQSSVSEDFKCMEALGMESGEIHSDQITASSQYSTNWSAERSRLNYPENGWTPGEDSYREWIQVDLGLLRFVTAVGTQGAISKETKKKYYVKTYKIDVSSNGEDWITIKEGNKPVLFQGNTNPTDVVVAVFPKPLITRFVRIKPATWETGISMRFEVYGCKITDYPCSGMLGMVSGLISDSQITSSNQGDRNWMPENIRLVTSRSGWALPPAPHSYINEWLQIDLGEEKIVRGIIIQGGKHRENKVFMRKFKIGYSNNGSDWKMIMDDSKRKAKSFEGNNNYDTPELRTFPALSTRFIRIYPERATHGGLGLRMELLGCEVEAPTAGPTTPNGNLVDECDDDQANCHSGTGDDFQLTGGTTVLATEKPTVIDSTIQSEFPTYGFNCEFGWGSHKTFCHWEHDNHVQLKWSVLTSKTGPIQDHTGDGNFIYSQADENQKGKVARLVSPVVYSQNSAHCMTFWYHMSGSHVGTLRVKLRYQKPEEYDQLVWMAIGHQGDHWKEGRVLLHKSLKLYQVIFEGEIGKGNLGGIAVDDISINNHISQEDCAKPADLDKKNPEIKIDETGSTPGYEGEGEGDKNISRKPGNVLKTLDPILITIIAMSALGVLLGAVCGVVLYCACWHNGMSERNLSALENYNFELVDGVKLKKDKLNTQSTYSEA
Chain of Neuropilin-1 (Homo sapiens) (O14786 22-923): as above

GLIHQYCQGYWRHVPPSPREAPGAPRSPEPDQKKPRNRRHHPPDT (disulfide (positions not given here)) [C-Sema]
% of species, peak a (neuropilin-2; neuropilin-2 8 μM + C-Sema 2.5X molar excess, free C-Sema): 32%
c(M), peak a (neuropilin-2; neuropilin-2 8 μM + C-Sema 2.5X molar excess, free C-Sema (expected 10.7 kDa)): 11.1 ± 0.6 kDa
% of species, peak c (neuropilin-2; neuropilin-2 8 μM + C-Sema 2.5X molar excess, neuropilin-2 dimer): 4%
% of species, peak b (neuropilin-2; neuropilin-2 8 μM + C-Sema 2.5X molar excess, neuropilin-2 monomer): 58%
interaction with neuropilin-2 by sedimentation velocity (neuropilin-2; neuropilin-2 8 μM, peptide 2.5X molar excess): no significant interaction with neuropilin-2

VEGF (from UniProt P15692)
Kd [1]: 2000 nM

VEGF
increase in apparent affinity of VEGF with four fold higher neuropilin density (neuropilin-1 [2]): twenty
effect on semaphorin mediated growth cone collapse (axon): directly antagonize semaphorin mediated growth cone collapse

CC(C)C[C@H](NC(=O)[C@H](Cc1c[nH]c2ccccc12)NC(=O)[C@@H](NC(=O)[C@H](C)N)[C@@H](C)O)C(=O)N1CCC[C@H]1C(=O)N1CCC[C@H]1C(=O)N[C@@H](CCCNC(=N)N)C(=O)O [ATWLPPR] (H-ATWLPPR-OH)
IC50 (neuropilin-1 [3]): 10500 ± 2000 nM

B1: Neuropilin-2: core ligand binding region (b1b2) of human neuropilin-2 (protein)
chain: CNVPLGMESGRIANEQISASSTYSDGRWTPQQSRLHGDDNGWTPNLDSNKEYLQVDLRFLTMLTAIATQGAISRETQNGYYVKSYKLEVSTNGEDWMVYRHGKNHKVFQANNDATEVVLNKLHAPLLTRFVRIRPQTWHSGIALRLELFGCRVTDAPCSNMLGMLSGLIADSQISASSTQEYLWSPSAARLVSSRSGWFPRIPQAQPGEEWLQVDLGTPKTVKGVIIQGARGGDSITAVEARAFVRKFKVSYSLNGKDWEYIQDPRTQQPKLFEGNMHYDTPDIRRFDPIPAQYVRVYPERWSPAGIGMRLEVLGC
% of species, peak b (neuropilin-2; neuropilin-2 alone, 8 μM, dimer): 3%
c(M), peak b (neuropilin-2; neuropilin-2 alone, 8 μM, dimer (expected 76.8 kDa)): 74.3 ± 3.0 kDa
s20,w, peak b (neuropilin-2; neuropilin-2 alone, 8 μM, dimer, 4°C, 10 mM Tris pH 7.5, 150 mM NaCl): 4.73 S
% of species, peak a (neuropilin-2; neuropilin-2 alone, 8 μM, monomer): 97%
c(M), peak a (neuropilin-2; neuropilin-2 alone, 8 μM, monomer (expected 38.4 kDa)): 37.9 ± 1.9 kDa
c(M), peak a (neuropilin-2; neuropilin-2 alone, 8 μM, monomer (expected 38.4 kDa), listed as neuropilin-2): 37.9 kDa
s20,w, peak a (neuropilin-2; neuropilin-2 alone, 8 μM, monomer, 4°C, 10 mM Tris pH 7.5, 150 mM NaCl): 3.03 S

B2: Sema3F (Ig-basic): C-terminal neuropilin binding region of human Sema3F (residues 605-785) with C-terminal human growth hormone fusion (protein)
chain: ANKNAVESVQYGVAGSAAFLECQPRSPQATVKWLFQRDPGDRRREIRAEDRFLRTEQGLLLRALQLSDRGLYSCTATENNFKHVVTRVQLHVLGRDAVHAALFPPLSMSAPPPPGAGPPTPPYQELAQLLAQPEVGLIHQYCQGYWRHVPPSPREAPGAPRSPEPQDQKKPRNRR
modifications: left off: Human Growth Hormone (Hgh), N-terminal, kept
processing state of Sema3F (furin; CHO cells overexpressing furin): only the processed form
processing state of Sema3F (furin; COS-7 cells, no furin inhibitor): nearly completely processed
proteolytic processing of Sema3F (fraction processed) (furin; Cos7 cells, no furin inhibitor): > 95%
processing state of Sema3F (furin; FD11 CHO cells lacking furin activity): solely the unprocessed form
processing state of Sema3F (furin; wild-type CHO cells): a mixture of processed and unprocessed forms

GLIHQYCQGYWRHVPPSPREAPGAPRSPEPQDQKKPRNRR (also: disulfide-linked dimer (interchain disulfide))
stoichiometry N [4]: 1 neuropilin-2:C-furSema
IC50 [5]: 46 nM
IC50 [6]: 45 nM
